From ChEMBL document CHEMBL5331142, “Novel 1,4-Dihydropyridines as Specific Binders and Activators of SIRT3 Impair Cell Viability and Clonogenicity and Downregulate Hypoxia-Induced Targets in Cancer Cells” (J Med Chem, 2023)
Activity calls are given as the source filed them. The rule behind the calls is not given here.

Key:
[1] = target: T1, NAD-dependent protein deacetylase sirtuin-3, mitochondrial (Homo sapiens) (UniProt Q9NTG7); assay: Activation of N-terminal his-tagged human SIRT3 (114 to 380 residues) deacylation activity expressed in Escherichia coli at 100 uM using ACS2-acK642 as substrate in presence of NAD+ by NADH oxidation-coupled enzymatic assay; details: filed as activator
T1 sequence (whole entry): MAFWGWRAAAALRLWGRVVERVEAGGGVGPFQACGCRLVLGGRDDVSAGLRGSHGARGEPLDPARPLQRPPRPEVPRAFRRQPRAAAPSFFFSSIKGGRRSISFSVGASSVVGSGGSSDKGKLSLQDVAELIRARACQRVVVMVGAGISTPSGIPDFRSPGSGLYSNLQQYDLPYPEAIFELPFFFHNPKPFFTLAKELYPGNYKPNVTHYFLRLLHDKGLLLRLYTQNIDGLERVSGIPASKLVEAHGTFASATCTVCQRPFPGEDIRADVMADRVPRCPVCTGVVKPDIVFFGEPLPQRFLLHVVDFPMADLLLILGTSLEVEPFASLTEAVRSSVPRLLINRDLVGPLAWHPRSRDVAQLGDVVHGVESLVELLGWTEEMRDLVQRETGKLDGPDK
Summary of the method: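 Coupled PncA/GDH deacylation assay following NADPH oxidation to NADP+. 1.5 μM SIRT3 (E. coli-expressed, tag removed) with 50 μM ACS2-acK642 peptide and 100 μM NAD+, compound at 100 μM, 5% final DMSO.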

[2] = target: T1, NAD-dependent protein deacetylase sirtuin-3, mitochondrial (Homo sapiens); assay: Activation of human SIRT3 overexpressing in human MDA-MB-231 cells assessed as increase in GDH activity at 50 uM incubated for 4 hrs by absorbance assay; assay type: cell-based; details: filed as activator
Summary of the method: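 MDA-MB-231 cells exposed 4 h to 50 μM compound. 10^6 cells lysed in GDH assay buffer for 10 min on ice. Supernatant mixed with developer and glutamate, incubated 3 min at 37 °C, absorbance read at 450 nm with buffer blank subtracted. SIRT3-overexpressing MDA-MB-231 cells served as reference.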

CAL-62 [3] = assay: Anticancer activity against human CAL-62 cells assessed as reduction in cell viability at 50 uM incubated for 24 to 48 hrs under hypoxia condition by trypan blue exclusion assay; assay type: functional, cell-based; details: time 24-48 hrs, TDE = time-dependent effect
Summary of the method: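 CAL-62 cells in RPMI 1640 with 10% FBS, treated with 50 μM compound (DMSO) for 24 and 48 h. Hypoxia induced with 200 μM CoCl2, kept in the medium during treatment. Viable cells counted by 0.4% trypan blue staining on a hemocytometer.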

MDA-MB-231 [4] = assay: Downregulation of MMP9 gene expression in human MDA-MB-231 cells at 50 uM incubated for 48 hrs by qRT-PCR analysis; assay type: functional, cell-based
Summary of the method: (§1)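 MDA-MB-231 cells treated with 50 μM compound for 48 h under normoxia, DMSO vehicle control. qRT-PCR quantified by the 2(−ΔCt) method as fold of control, mean ± SEM. Three independent experiments.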

CAL-62 [5] = assay: Downregulation of EPAS-1 expression in human CAL-62 cells at 50 uM incubated for 48 hrs under hypoxia condition by Western blot analysis; assay type: functional, cell-based
Summary of the method: (§2)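 CAL-62 or MDA-MB-231 cells made hypoxic with 200 μM CoCl2 for 24 h, then treated with 50 μM compound for 48 h with CoCl2 retained. Lysates (15 or 50 μg protein) immunoblotted for HIF-1α, EPAS-1 or CA-IX with ACTB, ECL detection. 3-TYP (1 μM) as control.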

MDA-MB-231 [6] = assay: Downregulation of HIF1alpha expression in human MDA-MB-231 cells at 50 uM incubated for 48 hrs under hypoxia condition by Western blot analysis; assay type: functional, cell-based; summary of the method: as §2
MDA-MB-231 [7] = assay: Downregulation of EPAS-1 expression in human MDA-MB-231 cells at 50 uM incubated for 48 hrs under hypoxia condition by Western blot analysis; assay type: functional, cell-based; summary of the method: as §2
MDA-MB-231 [8] = assay: Downregulation of COL1A2 gene expression in human MDA-MB-231 cells at 50 uM incubated for 48 hrs by qRT-PCR analysis; assay type: functional, cell-based; summary of the method: as §1
MDA-MB-231 [9] = assay: Downregulation of ZEB1 gene expression in human MDA-MB-231 cells at 50 uM incubated for 48 hrs under hypoxia condition by qRT-PCR analysis; assay type: functional, cell-based
Summary of the method: (§3)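 MDA-MB-231 cells pretreated with 200 μM CoCl2 to induce hypoxia, then exposed to 50 μM compound for 48 h with CoCl2 maintained. qRT-PCR by the 2(−ΔCt) method vs DMSO control, mean ± SEM. Four independent experiments.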

MDA-MB-231 [10] = assay: Downregulation of MMP2 gene expression in human MDA-MB-231 cells at 50 uM incubated for 48 hrs under hypoxia condition by qRT-PCR analysis; assay type: functional, cell-based; summary of the method: as §3
MDA-MB-231 [11] = assay: Downregulation of MMP9 gene expression in human MDA-MB-231 cells at 50 uM incubated for 48 hrs under hypoxia condition by qRT-PCR analysis; assay type: functional, cell-based; summary of the method: as §3
[12] = target: T1, NAD-dependent protein deacetylase sirtuin-3, mitochondrial (Homo sapiens); assay: Activation of human SIRT3 overexpressing in human MDA-MB-231 cells assessed as increase in acK68-MnSOD deacetylation level at 50 uM incubated for 4 hrs by Western blot analysis assay; assay type: cell-based; details: filed as activator
Summary of the method: (§4)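 CAL-62 or MDA-MB-231 cells treated 4 h at 50 μM. Lysed in Tris/NaCl/EDTA/Triton buffer with protease and phosphatase inhibitors. 15 or 50 μg protein resolved by SDS-PAGE, immunoblotted for acK68- or acK122-MnSOD and total MnSOD, ECL detection. Densitometric acetyl/total ratio. SIRT3 inhibitor 3-TYP (1 μM) used as control.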

[13] = target: T1, NAD-dependent protein deacetylase sirtuin-3, mitochondrial (Homo sapiens); assay: Activation of human SIRT3 overexpressing in human MDA-MB-231 cells assessed as increase in acK122-MnSOD deacetylation level at 50 uM incubated for 4 hrs by Western blot analysis assay; assay type: cell-based; details: filed as activator; summary of the method: as §4
CAL-62 [14] = assay: Inhibition of clonogenicity in human CAL-62 cells at 50 uM incubated for 24 to 48 hrs under normoxia condition by crystal violet staining based assay; assay type: functional; details: time 24-48 hrs
Summary of the method: (§5)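 CAL-62 cells at 80–90% confluence treated with 50 μM compound for 24 or 48 h, in normoxia or with 200 μM CoCl2 (hypoxia). 500 cells replated per 100 mm dish and grown about 7 days. Colonies fixed in 4% formaldehyde, stained with 0.5% crystal violet, and counted.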

CAL-62 [15] = assay: Inhibition of clonogenicity in human CAL-62 cells at 50 uM incubated for 24 to 48 hrs under hypoxia condition by crystal violet staining based assay; assay type: functional; details: time 24-48 hrs; summary of the method: as §5
MDA-MB-231 [16] = assay: Induction of cell death in human MDA-MB-231 cells incubated for 48 hrs under hypoxia condition by trypan blue exclusion assay; assay type: functional, cell-based; details: MDA-MB-231, 48 h
Summary of the method: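 MDA-MB-231 cells treated at 1–50 μM for 48 h under 200 μM CoCl2 hypoxia. Dead cells scored by trypan blue on a hemocytometer, EC50 derived. Three independent experiments.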

CAL-62 [17] = assay: Downregulation of CA-IX expression in human CAL-62 cells at 50 uM incubated for 48 hrs under hypoxia condition by Western blot analysis; assay type: functional, cell-based; summary of the method: as §2
MDA-MB-231 [18] = assay: Downregulation of ZEB1 gene expression in human MDA-MB-231 cells at 50 uM incubated for 48 hrs by qRT-PCR analysis; assay type: functional, cell-based; summary of the method: as §1

| Activity [1] | Activity [2] | Activity [12] | Activity [13] | Compound | Activity (CAL-62 [3]) | Activity (MDA-MB-231 [4]) | Activity (CAL-62 [5]) | Activity (MDA-MB-231 [6]) | Activity (MDA-MB-231 [7]) | Activity (MDA-MB-231 [8]) | Activity (MDA-MB-231 [9]) | Activity (MDA-MB-231 [10]) | Activity (MDA-MB-231 [11]) | inhibition at 50 µM (CAL-62 [14]) | inhibition at 50 µM (CAL-62 [15]) | EC50 (MDA-MB-231 [16]) | Activity (CAL-62 [17]) | Activity (MDA-MB-231 [18]) |
| --- | --- | --- | --- | --- | --- | --- | --- | --- | --- | --- | --- | --- | --- | --- | --- | --- | --- | --- |
| 387% | Active | – | – | CCOC(=O)C1=CN(C(=O)c2ccc(OC)c(OC)c2)C=C(C(=O)OCC)C1c1ccccc1 | Tde | Active | Active | Active | Active | Active | Active | Active | Active | – | – | – | – | – |
| 178% | Active | Active | Active | CCOC(=O)C1=CN(C(=O)c2cc(OC)cc(OC)c2)C=C(C(=O)OCC)C1c1ccccc1 | Tde | Active | Active | Active | Active | Active | Active | Active | Active | 68% | 68% | 10.7 µM | Active | Active |
